Test results: ChEMBL document CHEMBL1126293, “Substrate specificity of isopenicillin N synthase” (J Med Chem, 1992)

What was measured:
[1] = target: T1, Regulatory protein BlaR1 (Bacillus licheniformis) (UniProt P12287); assay: Beta-lactamase induction in Bacillus licheniformis
T1 sequence (whole entry): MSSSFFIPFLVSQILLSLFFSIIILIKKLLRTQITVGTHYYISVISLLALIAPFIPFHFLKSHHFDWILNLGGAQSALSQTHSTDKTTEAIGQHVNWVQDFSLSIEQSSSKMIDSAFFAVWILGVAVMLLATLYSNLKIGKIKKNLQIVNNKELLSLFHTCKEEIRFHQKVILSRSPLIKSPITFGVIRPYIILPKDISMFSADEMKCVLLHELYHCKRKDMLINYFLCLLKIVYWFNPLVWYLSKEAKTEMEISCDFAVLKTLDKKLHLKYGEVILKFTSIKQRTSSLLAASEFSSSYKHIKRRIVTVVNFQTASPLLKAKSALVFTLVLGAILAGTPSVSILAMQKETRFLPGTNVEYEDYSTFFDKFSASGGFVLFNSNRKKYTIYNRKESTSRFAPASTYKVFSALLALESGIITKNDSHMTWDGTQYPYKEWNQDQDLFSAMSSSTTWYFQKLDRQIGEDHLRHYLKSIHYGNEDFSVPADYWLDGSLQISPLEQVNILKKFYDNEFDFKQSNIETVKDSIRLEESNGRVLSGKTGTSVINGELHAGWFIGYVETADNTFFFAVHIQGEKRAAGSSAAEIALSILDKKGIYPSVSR
In short: (§1)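 Ethanol-stopped IPNS reactions (peptide 0.3 mM, 25 °C) were mixed 1:1 with log-phase B. licheniformis ATCC 14580 diluted to 30 Klett units and incubated for 2 h at 30 °C. Tylosin was added, then after 15 min nitrocefin, with A492 read over 30 min. β-Lactam was quantified by β-lactamase synthesis relative to penicillin G.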

[2] = target: T2, Isopenicillin N synthase (Penicillium chrysogenum) (UniProt P08703); assay: Anti-micrococcus luteus activity was tested for inhibition of isopenicillin N synthetase.; conditions: Penicillium chrysogenum (Penicillium notatum)
T2 sequence (whole entry): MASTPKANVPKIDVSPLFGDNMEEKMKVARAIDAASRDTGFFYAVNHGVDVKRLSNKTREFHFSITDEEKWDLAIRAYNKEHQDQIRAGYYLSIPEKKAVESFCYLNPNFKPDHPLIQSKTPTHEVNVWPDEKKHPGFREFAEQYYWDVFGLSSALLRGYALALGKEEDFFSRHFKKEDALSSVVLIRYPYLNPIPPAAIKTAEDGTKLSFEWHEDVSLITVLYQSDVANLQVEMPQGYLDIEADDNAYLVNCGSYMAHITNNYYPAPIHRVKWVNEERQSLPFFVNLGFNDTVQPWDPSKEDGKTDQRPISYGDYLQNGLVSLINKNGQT
In short: (§2)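 Peptide added at a known amount to a standard IPNS reaction mixture with ACV as substrate before starting the reaction with enzyme. Applied to peptides not converted to an anti-M. luteus product. Percent inhibition derived from the ratio of reaction rates with and without the peptide.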

Micrococcus luteus [3] = assay: In vitro antibiotic activity against Micrococcus luteus(ATCC 9341 stain).; type: functional, organism-based
In short: (§3)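 Peptides at 0.3 mM incubated with purified IPNS in Tris-HCl pH 8.0 containing KCl, MgSO4, FeSO4, ascorbate and DTT, at 25 °C for 2–20 min in quadruplicate, then stopped with ethanol. Samples with and without penicillinase went into wells on M. luteus ATCC 9341 lawns, incubated overnight at 37 °C, and inhibition zones were read. Peptides giving no product were retested for 1 h at 3 mM.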

[4] = Antibiotic activity against Micrococcus luteus (ATCC 9341 strain); type: functional; in short: as §3
[5] = target: T2, Isopenicillin N synthase (Penicillium chrysogenum); assay: Anti Micrococcus luteus activity was tested for inhibition of Isopenicillin N synthetase (isopenicillin N synthase); yes; in short: as §2
Micrococcus luteus [6] = assay: The compound was tested for the antibiotic activity against Micrococcus luteus(ATCC 9341 stain); no; type: functional, organism-based; in short: as §3
[7] = target: T2, Isopenicillin N synthase (Penicillium chrysogenum); assay: Anti Micrococcus luteus activity was tested for inhibition of IPNS (isopenicillin N synthase); no; in short: as §2
[8] = target: T1, Regulatory protein BlaR1 (Bacillus licheniformis); assay: The compound was tested for Beta-lactamase induction in B. licheniformis; +; in short: as §1

Compound | Beta-lactamase induction [1] | Activity [2] | Antibiotic activity (Micrococcus luteus [3]) | Antibiotic activity [4] | Activity [5] | further results
CC(C)[C@@H](NC(=O)[C@H](CSSC[C@H](NC(=O)CCC[C@H](N)C(=O)O)C(=O)N[C@@H](C(=O)O)C(C)C)NC(=O)CCC[C@H](N)C(=O)O)C(=O)O | + | No activity | Yes | – | – | –
N[C@@H](CCCC(=O)NC(CSSCC(NC(=O)CCC[C@H](N)C(=O)O)C(=O)N[C@H](Cc1c[nH]c2ccccc12)C(=O)O)C(=O)N[C@H](Cc1c[nH]c2ccccc12)C(=O)O)C(=O)O (stereo partly drawn) | – | – | – | No activity | Yes | –
N[C@@H](CCCC(=O)N[C@@H](CSSC[C@H](NC(=O)CCC[C@H](N)C(=O)O)C(=O)N[C@H](C(=O)O)C(C(F)(F)F)C(F)(F)F)C(=O)N[C@H](C(=O)O)C(C(F)(F)F)C(F)(F)F)C(=O)O | – | – | – | No activity | Yes | –
CC(C)[C@@H](NC(=O)[C@H](CSSC[C@H](NC(=O)CCCCCN)C(=O)N[C@@H](C(=O)O)C(C)C)NC(=O)CCCCCN)C(=O)O | + | No activity | Yes | – | – | –
N[C@@H](CCCC(=O)NC(CSSCC(NC(=O)CCC[C@H](N)C(=O)O)C(=O)N[C@H](CCl)C(=O)O)C(=O)N[C@H](CCl)C(=O)O)C(=O)O (stereo partly drawn) | – | – | – | No activity | Yes | –
CC(O)[C@@H](NC(=O)C(CSSCC(NC(=O)CCC[C@H](N)C(=O)O)C(=O)N[C@@H](C(=O)O)C(C)O)NC(=O)CCC[C@H](N)C(=O)O)C(=O)O (stereo partly drawn) | – | No activity | – | – | – | Antibiotic activity (Micrococcus luteus [6]): No activity
CC(C)[C@@H](NC(=O)[C@@H](N)CSSC[C@H](N)C(=O)N[C@@H](C(=O)O)C(C)C)C(=O)O | – | – | – | No activity | Yes | –
CC(C)[C@@H](NC(=O)[C@H](CSSC[C@H](NC(=O)C(N)c1cccc(C(=O)O)c1)C(=O)N[C@@H](C(=O)O)C(C)C)NC(=O)C(N)c1cccc(C(=O)O)c1)C(=O)O (stereo partly drawn) | + | No activity | – | No activity | – | –
N[C@@H](CCCC(=O)N[C@@H](CSSC[C@H](NC(=O)CCC[C@H](N)C(=O)O)C(=O)NC(C(=O)O)C(C(F)(F)F)C(F)(F)F)C(=O)NC(C(=O)O)C(C(F)(F)F)C(F)(F)F)C(=O)O (stereo in doubt; 63) | – | – | – | No activity | Yes | –
N[C@@H](CCCC(=O)NC(CSSCC(NC(=O)CCC[C@H](N)C(=O)O)C(=O)N[C@H](Cc1ccc(O)cc1)C(=O)O)C(=O)N[C@H](Cc1ccc(O)cc1)C(=O)O)C(=O)O (stereo partly drawn) | – | – | – | – | Yes | Antibiotic activity (Micrococcus luteus [6]): No activity
CC(C)[C@@H](NC(=O)[C@H](CSSC[C@H](NC(=O)Cc1cccc(N)c1)C(=O)N[C@@H](C(=O)O)C(C)C)NC(=O)Cc1cccc(N)c1)C(=O)O | + | No activity | Yes | – | – | –
CC(C)[C@@H](NC(=O)[C@H](C)NC(=O)CCC[C@H](N)C(=O)O)C(=O)O | + | No activity | – | No activity | – | –
CC(C)[C@@H](NC(=O)[C@H](CSSC[C@H](NC(=O)c1cccc(C(N)C(=O)O)c1)C(=O)N[C@@H](C(=O)O)C(C)C)NC(=O)c1cccc(C(N)C(=O)O)c1)C(=O)O (stereo partly drawn) | + | No activity | Yes | – | – | –
CC(C)[C@@H](NC(=O)[C@H](CO)NC(=O)CCC[C@H](N)C(=O)O)C(=O)O | + | No activity | – | No activity | – | –
CC(C)[C@@H](NC(=O)[C@H](CSSC[C@H](NC(=O)CCCCCCN)C(=O)N[C@@H](C(=O)O)C(C)C)NC(=O)CCCCCCN)C(=O)O | + | No activity | Yes | – | – | –
N[C@@H](CCCC(=O)N[C@@H](CSSC[C@H](NC(=O)CCC[C@H](N)C(=O)O)C(=O)NC(C(=O)O)C(C(F)(F)F)C(F)(F)F)C(=O)NC(C(=O)O)C(C(F)(F)F)C(F)(F)F)C(=O)O (stereo in doubt; 62) | – | – | – | No activity | Yes | –
CC(C)[C@@H](NC(=O)[C@H](CS)NC(=O)CCC[C@@H](N)C(=O)O)C(=O)O | + | No activity | Yes | – | – | –
CC(C)[C@@H](NC(=O)[C@H](CSSC[C@H](NC(=O)[C@@H]1CCCN1)C(=O)N[C@@H](C(=O)O)C(C)C)NC(=O)[C@@H]1CCCN1)C(=O)O | – | – | – | No activity | – | Activity [7]: No activity
CC(C)[C@@H](NC(=O)[C@H](CS)NC(=O)Cc1ccc(O)cc1)C(=O)O | + | No activity | – | No activity | – | –
CC(C)[C@@H](NC(=O)[C@H](CSSC[C@H](NC(=O)CCCCN)C(=O)N[C@@H](C(=O)O)C(C)C)NC(=O)CCCCN)C(=O)O | – | – | Yes | – | – | Beta-lactamase induction [8]: +; Activity [7]: No activity
N[C@@H](CCCC(=O)N[C@@H](CS)C(=O)NCC(=O)O)C(=O)O | – | – | – | No activity | Yes | –
